# Assay results from ChEMBL document CHEMBL5303300, “EUbOPEN Chemogenomics Library - Multiplex” (2023).
# Values joined by “and” are separate entries in the source; they are usually repeats but may differ in a detail not shown here. Equal entries are not always repeated.
# Columns and labels:
# Format in all cases: toxicity, cell-based
# [1] = tested on: Fibroblast; experiment: Multiplex assay against human fibroblast; settings: number of replicates 2
# How it was run: (§1)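 Compound was added to live cells that had been stained at seeding with Hoechst33342, BioTracker Green Microtubule Cytoskeleton Dye, MitoTracker Red and Annexin V Alexa Fluor 680, and imaging followed on a CQ1 microscope at 37°C and 5% CO2. CellPathfinder machine-learning gating divided cells into Hoechst high-intensity objects or normal cells, normal cells into healthy, pyknosed or fragmented nuclei, and pyknosed cells into mitotic or apoptotic. Tubulin, mitochondrial-mass and membrane-permeability phenotypes are per cents of healthy-nucleus cells.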
# [2] = tested on: HEK-293T; experiment: Multiplex assay against HEK293T; settings: human, number of replicates 2; how it was run: as §1
# [3] = tested on: U2OS; experiment: Multiplex assay against U2OS; settings: human, number of replicates 2; how it was run: as §1
# [4] = 12 h, 1 µM, compound concentration 1 uM
# [5] = 12 h, 10 µM, compound concentration 10 uM
# [6] = 24 h, 1 µM, compound concentration 1 uM
# [7] = 24 h, 10 µM, compound concentration 10 uM
# [8] = 48 h, 1 µM, compound concentration 1 uM
# [9] = 48 h, 10 µM, compound concentration 10 uM
smiles,measurement,setting,value
COc1cc(N2CCN(C)CC2)ccc1Nc1ncc2c(n1)N(C)c1ccccc1C(=O)N2CC(F)(F)F,Population Apoptotic (%),[1]; [4],50% and 44%
same,Population Fragmented Nuclei (%),[1]; [4],14% and 10%
same,Population Healthy Nuclei (%),[1]; [4],74% and 76%
same,Population Hoechst High Intensity Objects (%),[1]; [4],0%
same,Population Membrane Permeable-Phenotype (%),[1]; [4],1% and 2%
same,Population Mitochondria Different-Phenotype (%),[1]; [4],1%
same,Population Mitotic Cells (%),[1]; [4],50% and 55%
same,Population Normal (%),[1]; [4],100%
same,Population Pyknosed Nuclei (%),[1]; [4],10% and 13%
same,Population Tubulin-Different-Phenotype (%),[1]; [4],32% and 20%
same,Total Cell Count,[1]; [4],214 and 269
same,Population Apoptotic (%),[1]; [5],27% and 35%
same,Population Fragmented Nuclei (%),[1]; [5],45% and 17%
same,Population Healthy Nuclei (%),[1]; [5],40% and 66%
same,Population Hoechst High Intensity Objects (%),[1]; [5],4% and 0%
same,Population Membrane Permeable-Phenotype (%),[1]; [5],1% and 3%
same,Population Mitochondria Different-Phenotype (%),[1]; [5],7% and 11%
same,Population Mitotic Cells (%),[1]; [5],72% and 64%
same,Population Normal (%),[1]; [5],95% and 100%
same,Population Pyknosed Nuclei (%),[1]; [5],14% and 16%
same,Population Tubulin-Different-Phenotype (%),[1]; [5],57% and 67%
same,Total Cell Count,[1]; [5],330 and 243
same,Population Apoptotic (%),[1]; [6],75% and 29%
same,Population Fragmented Nuclei (%),[1]; [6],17% and 18%
same,Population Healthy Nuclei (%),[1]; [6],77% and 73%
same,Population Hoechst High Intensity Objects (%),[1]; [6],0%
same,Population Membrane Permeable-Phenotype (%),[1]; [6],1%
same,Population Mitochondria Different-Phenotype (%),[1]; [6],1% and 3%
same,Population Mitotic Cells (%),[1]; [6],25% and 70%
same,Population Normal (%),[1]; [6],99% and 100%
same,Population Pyknosed Nuclei (%),[1]; [6],5% and 8%
same,Population Tubulin-Different-Phenotype (%),[1]; [6],33% and 18%
same,Total Cell Count,[1]; [6],241 and 300
same,Population Apoptotic (%),[1]; [7],62% and 44%
same,Population Fragmented Nuclei (%),[1]; [7],41% and 15%
same,Population Healthy Nuclei (%),[1]; [7],47% and 69%
same,Population Hoechst High Intensity Objects (%),[1]; [7],5% and 0%
same,Population Membrane Permeable-Phenotype (%),[1]; [7],2%
same,Population Mitochondria Different-Phenotype (%),[1]; [7],27% and 34%
same,Population Mitotic Cells (%),[1]; [7],37% and 55%
same,Population Normal (%),[1]; [7],94% and 100%
same,Population Pyknosed Nuclei (%),[1]; [7],10% and 15%
same,Population Tubulin-Different-Phenotype (%),[1]; [7],69% and 78%
same,Total Cell Count,[1]; [7],294 and 218
same,Population Apoptotic (%),[1]; [8],70% and 45%
same,Population Fragmented Nuclei (%),[1]; [8],23% and 16%
same,Population Healthy Nuclei (%),[1]; [8],72% and 77%
same,Population Hoechst High Intensity Objects (%),[1]; [8],0%
same,Population Membrane Permeable-Phenotype (%),[1]; [8],2% and 1%
same,Population Mitochondria Different-Phenotype (%),[1]; [8],1%
same,Population Mitotic Cells (%),[1]; [8],30% and 55%
same,Population Normal (%),[1]; [8],100% and 99%
same,Population Pyknosed Nuclei (%),[1]; [8],4% and 6%
same,Population Tubulin-Different-Phenotype (%),[1]; [8],17% and 10%
same,Total Cell Count,[1]; [8],249 and 315
same,Population Apoptotic (%),[1]; [9],76% and 79%
same,Population Fragmented Nuclei (%),[1]; [9],42% and 17%
same,Population Healthy Nuclei (%),[1]; [9],50% and 72%
same,Population Hoechst High Intensity Objects (%),[1]; [9],4% and 1%
same,Population Membrane Permeable-Phenotype (%),[1]; [9],0% and 4%
same,Population Mitochondria Different-Phenotype (%),[1]; [9],28% and 18%
same,Population Mitotic Cells (%),[1]; [9],23% and 20%
same,Population Normal (%),[1]; [9],95% and 98%
same,Population Pyknosed Nuclei (%),[1]; [9],7% and 10%
same,Population Tubulin-Different-Phenotype (%),[1]; [9],68% and 71%
same,Total Cell Count,[1]; [9],288 and 232
same,Population Apoptotic (%),[2]; [4],31% and 35%
same,Population Fragmented Nuclei (%),[2]; [4],3% and 2%
same,Population Healthy Nuclei (%),[2]; [4],87% and 86%
same,Population Hoechst High Intensity Objects (%),[2]; [4],5% and 6%
same,Population Membrane Permeable-Phenotype (%),[2]; [4],3%
same,Population Mitochondria Different-Phenotype (%),[2]; [4],20% and 16%
same,Population Mitotic Cells (%),[2]; [4],68% and 64%
same,Population Normal (%),[2]; [4],94% and 93%
same,Population Pyknosed Nuclei (%),[2]; [4],9% and 10%
same,Population Tubulin-Different-Phenotype (%),[2]; [4],86% and 78%
same,Total Cell Count,[2]; [4],866 and 792
same,Population Apoptotic (%),[2]; [5],55% and 51%
same,Population Fragmented Nuclei (%),[2]; [5],1% and 3%
same,Population Healthy Nuclei (%),[2]; [5],81% and 83%
same,Population Hoechst High Intensity Objects (%),[2]; [5],13% and 12%
same,Population Membrane Permeable-Phenotype (%),[2]; [5],5% and 4%
same,Population Mitochondria Different-Phenotype (%),[2]; [5],49% and 52%
same,Population Mitotic Cells (%),[2]; [5],44% and 48%
same,Population Normal (%),[2]; [5],86% and 87%
same,Population Pyknosed Nuclei (%),[2]; [5],16% and 13%
same,Population Tubulin-Different-Phenotype (%),[2]; [5],95%
same,Total Cell Count,[2]; [5],412 and 483
same,Population Apoptotic (%),[2]; [6],27% and 32%
same,Population Fragmented Nuclei (%),[2]; [6],3% and 5%
same,Population Healthy Nuclei (%),[2]; [6],90% and 86%
same,Population Hoechst High Intensity Objects (%),[2]; [6],7%
same,Population Membrane Permeable-Phenotype (%),[2]; [6],2%
same,Population Mitochondria Different-Phenotype (%),[2]; [6],8% and 9%
same,Population Mitotic Cells (%),[2]; [6],72% and 67%
same,Population Normal (%),[2]; [6],92%
same,Population Pyknosed Nuclei (%),[2]; [6],5% and 7%
same,Population Tubulin-Different-Phenotype (%),[2]; [6],68%
same,Total Cell Count,[2]; [6],1356 and 1127
same,Population Apoptotic (%),[2]; [7],42% and 49%
same,Population Fragmented Nuclei (%),[2]; [7],3% and 4%
same,Population Healthy Nuclei (%),[2]; [7],80% and 83%
same,Population Hoechst High Intensity Objects (%),[2]; [7],6% and 11%
same,Population Membrane Permeable-Phenotype (%),[2]; [7],2% and 1%
same,Population Mitochondria Different-Phenotype (%),[2]; [7],60% and 59%
same,Population Mitotic Cells (%),[2]; [7],57% and 50%
same,Population Normal (%),[2]; [7],93% and 88%
same,Population Pyknosed Nuclei (%),[2]; [7],16% and 12%
same,Population Tubulin-Different-Phenotype (%),[2]; [7],95%
same,Total Cell Count,[2]; [7],451 and 561
same,Population Fragmented Nuclei (%),[2]; [8],10% and 14%
same,Population Healthy Nuclei (%),[2]; [8],86% and 82%
same,Population Hoechst High Intensity Objects (%),[2]; [8],11% and 10%
same,Population Membrane Permeable-Phenotype (%),[2]; [8],4% and 6%
same,Population Mitochondria Different-Phenotype (%),[2]; [8],2% and 0%
same,Population Mitotic Cells (%),[2]; [8],82% and 95%
same,Population Normal (%),[2]; [8],88% and 89%
same,Population Pyknosed Nuclei (%),[2]; [8],3%
same,Population Tubulin-Different-Phenotype (%),[2]; [8],51% and 48%
same,Total Cell Count,[2]; [8],2136 and 2988
same,Population Apoptotic (%),[2]; [9],50% and 55%
same,Population Fragmented Nuclei (%),[2]; [9],4% and 5%
same,Population Healthy Nuclei (%),[2]; [9],79% and 83%
same,Population Hoechst High Intensity Objects (%),[2]; [9],8% and 11%
same,Population Membrane Permeable-Phenotype (%),[2]; [9],7% and 11%
same,Population Mitochondria Different-Phenotype (%),[2]; [9],37% and 31%
same,Population Mitotic Cells (%),[2]; [9],50% and 44%
same,Population Normal (%),[2]; [9],91% and 88%
same,Population Pyknosed Nuclei (%),[2]; [9],15% and 11%
same,Population Tubulin-Different-Phenotype (%),[2]; [9],91% and 94%
same,Total Cell Count,[2]; [9],580 and 656
same,Population Apoptotic (%),[3]; [4],80% and 51%
same,Population Fragmented Nuclei (%),[3]; [4],11% and 4%
same,Population Healthy Nuclei (%),[3]; [4],76% and 82%
same,Population Hoechst High Intensity Objects (%),[3]; [4],0%
same,Population Membrane Permeable-Phenotype (%),[3]; [4],3%
same,Population Mitotic Cells (%),[3]; [4],20% and 48%
same,Population Normal (%),[3]; [4],100% and 99%
same,Population Pyknosed Nuclei (%),[3]; [4],11% and 12%
same,Population Tubulin-Different-Phenotype (%),[3]; [4],21% and 22%
same,Population Apoptotic (%),[3]; [5],64% and 53%
same,Population Healthy Nuclei (%),[3]; [5],45% and 78%
same,Population Hoechst High Intensity Objects (%),[3]; [5],0%
same,Population Membrane Permeable-Phenotype (%),[3]; [5],17% and 28%
same,Population Mitochondria Different-Phenotype (%),[3]; [5],58% and 54%
same,Population Mitotic Cells (%),[3]; [5],35% and 46%
same,Population Normal (%),[3]; [5],100%
same,Population Pyknosed Nuclei (%),[3]; [5],37% and 19%
same,Population Tubulin-Different-Phenotype (%),[3]; [5],88% and 85%
same,Population Apoptotic (%),[3]; [6],66% and 68%
same,Population Healthy Nuclei (%),[3]; [6],69% and 83%
same,Population Hoechst High Intensity Objects (%),[3]; [6],0%
same,Population Membrane Permeable-Phenotype (%),[3]; [6],3% and 1%
same,Population Mitochondria Different-Phenotype (%),[3]; [6],18% and 19%
same,Population Mitotic Cells (%),[3]; [6],33% and 31%
same,Population Normal (%),[3]; [6],100% and 99%
same,Population Pyknosed Nuclei (%),[3]; [6],15% and 13%
same,Population Tubulin-Different-Phenotype (%),[3]; [6],11% and 30%
same,Population Apoptotic (%),[3]; [7],73%
same,Population Fragmented Nuclei (%),[3]; [7],15% and 6%
same,Population Healthy Nuclei (%),[3]; [7],39% and 55%
same,Population Hoechst High Intensity Objects (%),[3]; [7],0%
same,Population Membrane Permeable-Phenotype (%),[3]; [7],30% and 44%
same,Population Mitochondria Different-Phenotype (%),[3]; [7],69% and 73%
same,Population Mitotic Cells (%),[3]; [7],26%
same,Population Normal (%),[3]; [7],100%
same,Population Pyknosed Nuclei (%),[3]; [7],45% and 37%
same,Population Tubulin-Different-Phenotype (%),[3]; [7],92% and 95%
same,Population Apoptotic (%),[3]; [8],66% and 72%
same,Population Healthy Nuclei (%),[3]; [8],62% and 84%
same,Population Hoechst High Intensity Objects (%),[3]; [8],0%
same,Population Membrane Permeable-Phenotype (%),[3]; [8],2% and 3%
same,Population Mitochondria Different-Phenotype (%),[3]; [8],2% and 11%
same,Population Mitotic Cells (%),[3]; [8],33% and 27%
same,Population Normal (%),[3]; [8],100% and 99%
same,Population Pyknosed Nuclei (%),[3]; [8],22% and 12%
same,Population Tubulin-Different-Phenotype (%),[3]; [8],29% and 37%
same,Population Apoptotic (%),[3]; [9],83% and 86%
same,Population Fragmented Nuclei (%),[3]; [9],26% and 11%
same,Population Hoechst High Intensity Objects (%),[3]; [9],2% and 0%
same,Population Membrane Permeable-Phenotype (%),[3]; [9],85% and 66%
same,Population Mitochondria Different-Phenotype (%),[3]; [9],71% and 74%
same,Population Mitotic Cells (%),[3]; [9],16% and 13%
same,Population Normal (%),[3]; [9],97% and 99%
same,Population Pyknosed Nuclei (%),[3]; [9],57% and 34%
same,Population Tubulin-Different-Phenotype (%),[3]; [9],100% and 94%
